In ChEMBL document CHEMBL3046913, “Feeding deterrence and contact toxicity of Stemona alkaloids-a source of potent natural insecticides” (2002):
Converted amounts (≈) assume the structure as drawn. The source made the active and inactive calls. The rule behind the calls is not given here.

How the values were obtained:
[1] = test system: Spodoptera littoralis; assay: Toxicity in neonate larvae of Spodoptera littoralis after 48 hr; assay type: functional
Outline: (§1)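 Contact toxicity: glass vials were coated with seven concentrations of test compound and the solvent evaporated. Twenty neonate larvae were held in the vials for 3 h, then given artificial diet. Survival was read at 48 h and LC50 derived by probit-log analysis. Run in triplicate or duplicate.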

[2] = test system: Spodoptera littoralis; assay: Growth inhibition of neonate larvae of Spodoptera littoralis after 5 days; assay type: functional; details: 120 h
Outline: (§2)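 Chronic diet assay: neonate larvae (n = 20) from a lab colony were kept on artificial diet spiked via MeOH with eight concentrations of pure alkaloid (0.1-500 ppm). After 5 days in a moist chamber, dark, at 26 °C, survival and weight of survivors were compared with solvent-treated controls. LC50 and EC50 (50% growth inhibition) were derived by probit-log analysis. Run in triplicate.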

[3] = test system: Spodoptera littoralis; assay: Insecticidal activity against neonate larvae of Spodoptera littoralis after 5 days; assay type: functional; details: 120 h; outline: as §2
[4] = test system: Spodoptera littoralis; assay: Toxicity in neonate larvae of Spodoptera littoralis at 133 ug/dm2 after 48 hr; assay type: functional, organism-based; outline: as §1
[5] = test system: Spodoptera littoralis; assay: Antifeedant activity against fifth instar larvae of Spodoptera littoralis assessed as < 5% of total area of treated leaf disks in each petri dish consumed at 0.001 ug/cm2 after 24 hr by leaf disk choice assay; assay type: functional, organism-based
Outline: (§3)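 Leaf disk choice test with fifth instar larvae (about 70 mg each). Lettuce disks of 1.33 cm2 were treated on the upper surface with pure compound at 1-0.001 µg/cm2 in MeOH; controls got solvent only. Two treated and two control disks were placed on moist filter paper with two larvae. Scoring was done when about 50% of control area (0.665 cm2) was eaten, 24 h maximum. Three trials in duplicate, six replicates.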

[6] = test system: Spodoptera littoralis; assay: Antifeedant activity against fifth instar larvae of Spodoptera littoralis assessed as inhibition of feeding without tasting treated leaf disk at 0.01 ug/cm2 after 24 hr by leaf disk choice assay; assay type: functional, organism-based; outline: as §3
[7] = test system: Spodoptera littoralis; assay: Antifeedant activity against fifth instar larvae of Spodoptera littoralis assessed as inhibition of feeding without tasting treated leaf disk at 0.1 ug/cm2 after 24 hr by leaf disk choice assay; assay type: functional, organism-based; outline: as §3
[8] = test system: Spodoptera littoralis; assay: Antifeedant activity against fifth instar larvae of Spodoptera littoralis assessed as inhibition of feeding without tasting treated leaf disk at 1 ug/cm2 after 24 hr by leaf disk choice assay; assay type: functional, organism-based; outline: as §3
[9] = test system: Spodoptera littoralis; assay: Antifeedant activity against fifth instar larvae of Spodoptera littoralis at 0.001 ug/cm2 after 24 hr by leaf disk choice assay; assay type: functional, organism-based; outline: as §3
[10] = test system: Spodoptera littoralis; assay: Antifeedant activity against fifth instar larvae of Spodoptera littoralis assessed as 5 to 20% of total area of treated leaf disks in each petri dish consumed at 0.01 ug/cm2 after 24 hr by leaf disk choice assay; assay type: functional, organism-based; outline: as §3
[11] = test system: Spodoptera littoralis; assay: Toxicity in sixth instar larvae of Spodoptera littoralis assessed as survival at 100 ug/larvae treated directly into hemolymph after 48 hr

| SMILES | LC50 [1] | EC50 (50% growth inhibition) [2] | LC50 [3] | AFI [4] | AFI [5] | AFI [6] | AFI [7] | AFI [8] | AFI [9] | AFI [10] | Survival [11] |
| --- | --- | --- | --- | --- | --- | --- | --- | --- | --- | --- | --- |
| CCCC[C@@]12C3CCN1[C@H]1C[C@H]2O[C@@]32O/C(=C3\OC(=O)C(C)=C3OC)[C@@H](C)[C@H]12 [STEMOFOLINE] | 0.59 microg/dm2 | 1.46 µg/mL (≈ 3.77 µM) | 2.04 µg/mL (≈ 5.26 µM) |  |  |  |  |  |  |  |  |
| CC/C=C/[C@@]12[C@@H]3C[C@H]4[C@H]5[C@H](C)/C(=C6/OC(=O)C(C)=C6OC)O[C@]5(O3)[C@@H]1CCN42 [DIDEHYDROSTEMOFOLINE] | 1.01 microg/dm2 | 0.46 µg/mL (≈ 1.19 µM) | 0.84 µg/mL (≈ 2.18 µM) |  |  |  |  |  |  |  |  |
| C/C=C(\C)C(=O)O[C@H]1C[C@@H](OC(C)=O)[C@@]2(C(=O)OC)CO[C@H]3[C@@H](O)[C@@](C)([C@]45O[C@@]4(C)[C@@H]4C[C@H]5O[C@@H]5OC=C[C@@]54O)[C@H]4[C@]1(CO[C@]4(O)C(=O)OC)[C@@H]32 [AZADIRACHTIN A] |  |  | 8.2 µg/mL (≈ 11.4 µM) | inactive | Active | Active | Active | Active |  |  |  |
| CC[C@@H]1[C@H]2CCCCN3[C@H]2[C@H](C[C@H]3[C@@H]2C[C@H](C)C(=O)O2)[C@@H]2[C@H]1OC(=O)[C@H]2C [TUBEROSTEMONINE] |  |  | > 500 µg/mL | inactive |  |  | Active | Active | inactive | Active | 100% |
| CC[C@H](O)C[C@@]12[C@@H]3C[C@H]4[C@H]5[C@H](C)/C(=C6/OC(=O)C(C)=C6OC)O[C@]5(O3)[C@H]1CCN42 [2'-HYDROXYSTEMOFOLINE] |  | 38.5 µg/mL (≈ 95.3 µM) | 30.3 µg/mL (≈ 75.2 µM) |  |  |  |  |  |  |  |  |
